Data on eight compounds can be found in ChEMBL document CHEMBL4028872, “Structure-Activity Relationship, Pharmacological Characterization, and Molecular Modeling of Noncompetitive Inhibitors of the Betaine/γ-Aminobutyric Acid Transporter 1 (BGT1)” (J Med Chem, 2017).

≈ marks a conversion by molar mass, not a printed value. Where only a bound is given, the exact number is not on record here.

As usually defined, the IC50 is the concentration at which inhibition is half-maximal. For orientation: solubility means the dissolved amount per volume that the medium holds.

For the first series, the target named is T1, Sodium- and chloride-dependent GABA transporter 2 (Homo sapiens, UniProt Q9NSD5).
T1 sequence (Q9NSD5 whole entry): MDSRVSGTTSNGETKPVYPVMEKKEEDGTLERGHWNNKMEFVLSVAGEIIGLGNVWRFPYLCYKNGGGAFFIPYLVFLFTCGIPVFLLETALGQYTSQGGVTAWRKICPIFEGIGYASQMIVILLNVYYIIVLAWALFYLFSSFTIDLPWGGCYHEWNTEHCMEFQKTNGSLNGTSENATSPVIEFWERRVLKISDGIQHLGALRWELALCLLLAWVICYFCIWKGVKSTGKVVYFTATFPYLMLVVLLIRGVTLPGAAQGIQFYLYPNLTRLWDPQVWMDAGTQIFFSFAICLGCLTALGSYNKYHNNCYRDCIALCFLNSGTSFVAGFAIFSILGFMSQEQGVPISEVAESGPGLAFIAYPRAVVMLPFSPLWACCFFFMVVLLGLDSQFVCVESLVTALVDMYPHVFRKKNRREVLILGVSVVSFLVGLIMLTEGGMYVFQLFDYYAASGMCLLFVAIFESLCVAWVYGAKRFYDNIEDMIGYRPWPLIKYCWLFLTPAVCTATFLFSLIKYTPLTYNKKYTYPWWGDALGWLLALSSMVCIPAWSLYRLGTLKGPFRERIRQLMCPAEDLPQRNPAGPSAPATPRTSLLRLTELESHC
The experiment in a line: Inhibition of human GAT2 expresses in tsA201 cells assessed as reduction in [3H]GABA uptake after 3 mins by scintillation counting method. It counts as cell-based. The conditions noted are these: read-out: IC50. The procedure, abridged:
(§1)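 Wild-type human GAT transiently expressed in tsA201 cells via pcDNA5/FRT and PolyFect. Uptake of 30 nM [3H]GABA was run for 3 min at 37 °C in HBSS/20 mM HEPES with 1 mM CaCl2 and 1 mM MgCl2, pH 7.4, across a range of test concentrations. Ice-cold washes were followed by scintillation counting. IC50 was obtained by sigmoidal variable-slope fitting, reported as mean pIC50 ± S.E.M.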
In the case of `O=C(NC1CCN(Cc2ccccc2)CC1)c1ccccc1`, the IC50 is greater than 1000 µM.

For the compound `O=C(NC1CCN(Cc2ccccc2)CC1)c1ccc(F)cc1`, the IC50 was greater than 300 µM.

As to `O=C(NC1CCN(Cc2ccncc2)CC1)c1ccc(Cl)cc1Cl`, the IC50 was greater than 1000 µM.

`N#Cc1ccc(CN2CCC(NC(=O)c3ccc(Cl)cc3Cl)CC2)cc1`: the IC50 was greater than 50 µM.

The target of a further series is Sodium- and chloride-dependent GABA transporter 1 (Mus musculus, UniProt P31648). The experiment in a line: Inhibition of mouse GAT1 expressed in HEK293 cells assessed as reduction in [3H]GABA uptake after 3 mins by scintillation counting method.
Conditions: not given
It is filed as cell-based. The procedure, abridged: (§2)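 HEK293 lines stably expressing a single mouse GAT subtype, kept under blasticidin-S (5 µg/mL) selection. Cells were assayed about 24 h after plating with 30 nM [3H]GABA plus varying compound concentrations for 3 min at 37 °C in HBSS buffered with 20 mM HEPES (1 mM CaCl2, 1 mM MgCl2, pH 7.4). Cells were washed ice-cold and radioactivity counted. IC50 came from sigmoidal variable-slope fits.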
As for `CCOc1cccc(CN2CCC(NC(=O)c3ccc(Cl)nc3Cl)CC2)c1`, the IC50 is greater than 300 µM.

For the compound `O=C(NC1CCN(Cc2cccc(C(F)(F)F)c2)CC1)c1ccc(Cl)cc1Cl`, the half-maximal inhibitory concentration (IC50) was greater than 1000 µM.

`COc1cccc(CN2CCC(NC(=O)c3ccc(Cl)nc3Cl)CC2)c1`: the IC50 was greater than 300 µM.

Regarding `O=C(NC1CCN(Cc2ccccc2)CC1)c1c(Cl)cc(Cl)cc1Cl`, the IC50 was greater than 1000 µM.

The next series addresses T2, Sodium- and chloride-dependent GABA transporter 3 (Homo sapiens, UniProt P48066).
T2 sequence (P48066 whole entry): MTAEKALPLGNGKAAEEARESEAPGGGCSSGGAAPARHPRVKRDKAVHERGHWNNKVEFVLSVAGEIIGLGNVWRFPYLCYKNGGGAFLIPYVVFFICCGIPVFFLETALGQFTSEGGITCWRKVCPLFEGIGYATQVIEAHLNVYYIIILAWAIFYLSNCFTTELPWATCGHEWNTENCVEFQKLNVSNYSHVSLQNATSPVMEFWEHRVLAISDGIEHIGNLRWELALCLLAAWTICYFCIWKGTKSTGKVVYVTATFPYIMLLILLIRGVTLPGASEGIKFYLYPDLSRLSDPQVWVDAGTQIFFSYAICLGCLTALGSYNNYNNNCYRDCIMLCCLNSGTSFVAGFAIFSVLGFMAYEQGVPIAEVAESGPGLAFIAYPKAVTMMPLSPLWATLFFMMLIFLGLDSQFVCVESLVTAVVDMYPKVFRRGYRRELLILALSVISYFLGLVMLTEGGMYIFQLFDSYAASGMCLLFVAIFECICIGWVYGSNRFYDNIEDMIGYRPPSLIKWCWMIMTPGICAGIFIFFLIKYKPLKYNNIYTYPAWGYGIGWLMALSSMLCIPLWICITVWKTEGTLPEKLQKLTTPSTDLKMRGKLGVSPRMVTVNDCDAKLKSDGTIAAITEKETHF
As to the kind of experiment: Inhibition of human GAT3 expresses in tsA201 cells assessed as reduction in [3H]GABA uptake after 3 mins by scintillation counting method. It counts as cell-based. The conditions noted are these: read-out: IC50. Summed up:
as §1
`O=C(NC1CCN(Cc2ccccc2)CC1)c1ccccc1`: the IC50 was greater than 1000 µM.

`O=C(NC1CCN(Cc2ccccc2)CC1)c1ccc(F)cc1`: the IC50 is greater than 300 µM.

With `O=C(NC1CCN(Cc2ccncc2)CC1)c1ccc(Cl)cc1Cl`, the IC50 is greater than 1000 µM.

Take `N#Cc1ccc(CN2CCC(NC(=O)c3ccc(Cl)cc3Cl)CC2)cc1`: the IC50 is greater than 50 µM.

A further series deals with T3, GABA transporter 2 (Mus musculus, UniProt P31651).
T3 sequence (P31651 whole entry): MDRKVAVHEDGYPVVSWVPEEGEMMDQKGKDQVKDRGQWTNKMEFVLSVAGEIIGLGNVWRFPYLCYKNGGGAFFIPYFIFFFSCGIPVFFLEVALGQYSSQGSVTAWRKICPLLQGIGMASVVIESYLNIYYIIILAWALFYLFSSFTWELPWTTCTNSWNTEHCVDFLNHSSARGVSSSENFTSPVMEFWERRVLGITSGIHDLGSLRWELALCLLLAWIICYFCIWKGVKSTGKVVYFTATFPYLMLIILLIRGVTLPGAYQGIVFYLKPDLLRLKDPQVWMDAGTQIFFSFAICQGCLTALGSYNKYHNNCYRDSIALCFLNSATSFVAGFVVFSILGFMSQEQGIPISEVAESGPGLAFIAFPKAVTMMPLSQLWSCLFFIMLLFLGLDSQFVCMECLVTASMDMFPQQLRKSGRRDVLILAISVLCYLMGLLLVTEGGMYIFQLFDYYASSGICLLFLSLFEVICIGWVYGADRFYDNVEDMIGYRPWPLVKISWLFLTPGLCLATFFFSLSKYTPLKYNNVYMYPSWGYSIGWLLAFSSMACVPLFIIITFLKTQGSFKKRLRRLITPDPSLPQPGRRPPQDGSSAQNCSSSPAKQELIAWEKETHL
The experiment in a line: Inhibition of mouse BGT1 expressed in HEK293 cells assessed as reduction in [3H]GABA uptake after 3 mins by scintillation counting method. It is filed as cell-based.
Conditions: not given
Summed up:
as §2
Turning to `CCOc1cccc(CN2CCC(NC(=O)c3ccc(Cl)nc3Cl)CC2)c1`, the IC50 is 111 µM.

The same series, now with this note: read-out: IC50.
With `CCOc1cccc(CN2CCC(NC(=O)c3ccc(Cl)nc3Cl)CC2)c1`, the IC50 was found to be 111 µM.

As for `O=C(NC1CCN(Cc2cccc(C(F)(F)F)c2)CC1)c1ccc(Cl)cc1Cl`, the IC50 was found to be 51 µM.

On to `COc1cccc(CN2CCC(NC(=O)c3ccc(Cl)nc3Cl)CC2)c1`, for which the IC50 was 115 µM.

With `O=C(NC1CCN(Cc2ccccc2)CC1)c1c(Cl)cc(Cl)cc1Cl`, the IC50 is 11 µM.

In a further series the target is Sodium- and chloride-dependent GABA transporter 1 (Homo sapiens, UniProt P30531). It counts as cell-based. The settings on record: read-out: IC50.
Sodium- and chloride-dependent GABA transporter 1 (Homo sapiens, UniProt P30531), sequence (P30531 whole entry): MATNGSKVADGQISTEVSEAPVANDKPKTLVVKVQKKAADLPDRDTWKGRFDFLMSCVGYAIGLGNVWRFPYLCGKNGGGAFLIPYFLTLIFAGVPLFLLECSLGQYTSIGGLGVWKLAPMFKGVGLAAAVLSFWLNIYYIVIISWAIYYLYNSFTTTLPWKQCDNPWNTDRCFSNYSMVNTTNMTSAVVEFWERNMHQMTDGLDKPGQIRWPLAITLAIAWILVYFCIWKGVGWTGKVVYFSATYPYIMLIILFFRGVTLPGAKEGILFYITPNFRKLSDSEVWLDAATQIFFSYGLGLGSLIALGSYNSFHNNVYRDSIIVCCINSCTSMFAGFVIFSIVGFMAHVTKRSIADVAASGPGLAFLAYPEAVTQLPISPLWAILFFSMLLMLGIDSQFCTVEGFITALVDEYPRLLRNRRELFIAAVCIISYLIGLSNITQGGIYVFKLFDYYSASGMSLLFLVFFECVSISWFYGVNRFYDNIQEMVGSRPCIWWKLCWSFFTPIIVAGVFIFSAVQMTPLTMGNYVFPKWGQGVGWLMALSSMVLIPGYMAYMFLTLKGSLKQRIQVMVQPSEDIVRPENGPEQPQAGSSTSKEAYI
As for `O=C(NC1CCN(Cc2ccccc2)CC1)c1ccccc1`, the IC50 was greater than 1000 µM.

As for `O=C(NC1CCN(Cc2ccccc2)CC1)c1ccc(F)cc1`, the IC50 is greater than 300 µM.

As to `O=C(NC1CCN(Cc2ccncc2)CC1)c1ccc(Cl)cc1Cl`, the IC50 is greater than 1000 µM.

For `N#Cc1ccc(CN2CCC(NC(=O)c3ccc(Cl)cc3Cl)CC2)cc1`, the IC50 is greater than 50 µM.

Tested on in another series: not listed separately
As to the kind of experiment: Solubility of compound in pH 7.4 phosphate buffer after 24 hrs by HPLC-UV method. It counts as physicochemical.
Conditions: not given
On to `CCOc1cccc(CN2CCC(NC(=O)c3ccc(Cl)nc3Cl)CC2)c1`, for which the solubility at 24 h worked out at 130 µg/mL (≈ 318 µM).

On to `O=C(NC1CCN(Cc2cccc(C(F)(F)F)c2)CC1)c1ccc(Cl)cc1Cl`, for which the solubility at 24 h is 3 µg/mL (≈ 6.96 µM). Compared with the last compound, the solubility at 24 h is about 43-fold lower.

Compound `COc1cccc(CN2CCC(NC(=O)c3ccc(Cl)nc3Cl)CC2)c1` registered a solubility at 24 h of 240 µg/mL (≈ 609 µM).

For the compound `O=C(NC1CCN(Cc2ccccc2)CC1)c1c(Cl)cc(Cl)cc1Cl`, the concentration in solution (solubility at 24 h) was 40 µg/mL (≈ 101 µM). Compared with the last compound, the solubility at 24 h is about 6-fold lower.

The target of the next series is T4, Sodium- and chloride-dependent betaine transporter (Homo sapiens, UniProt P48065).
T4 sequence (P48065 whole entry): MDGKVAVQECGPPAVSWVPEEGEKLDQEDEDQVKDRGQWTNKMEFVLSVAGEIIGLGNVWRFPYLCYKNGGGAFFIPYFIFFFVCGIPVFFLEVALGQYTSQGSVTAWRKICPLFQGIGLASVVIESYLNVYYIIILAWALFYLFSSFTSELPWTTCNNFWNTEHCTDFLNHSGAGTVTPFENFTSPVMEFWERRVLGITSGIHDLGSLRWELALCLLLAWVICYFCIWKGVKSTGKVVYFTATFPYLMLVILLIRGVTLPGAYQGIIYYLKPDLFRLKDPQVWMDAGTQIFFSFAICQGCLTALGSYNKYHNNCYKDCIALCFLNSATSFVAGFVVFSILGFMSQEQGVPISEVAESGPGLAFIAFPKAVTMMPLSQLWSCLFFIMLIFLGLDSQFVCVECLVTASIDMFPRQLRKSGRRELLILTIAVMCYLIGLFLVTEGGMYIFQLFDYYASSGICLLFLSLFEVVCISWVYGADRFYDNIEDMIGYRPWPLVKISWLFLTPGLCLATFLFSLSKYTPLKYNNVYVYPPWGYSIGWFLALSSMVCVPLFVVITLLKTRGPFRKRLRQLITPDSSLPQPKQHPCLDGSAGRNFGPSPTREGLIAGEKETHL
The experiment in a line: Inhibition of human BGT1 expresses in tsA201 cells assessed as reduction in [3H]GABA uptake after 3 mins by scintillation counting method. It counts as cell-based. The settings on record: read-out: IC50. The procedure, abridged:
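tsA201 cells transiently transfected with wild-type or mutant human BGT1 (PolyFect) were plated about 24 h before assay. Three ice-cold washes followed, then scintillation counting.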
Turning to `O=C(NC1CCN(Cc2ccccc2)CC1)c1ccccc1`, the IC50 turned out to be 290 µM.

For the compound `O=C(NC1CCN(Cc2ccccc2)CC1)c1ccc(F)cc1`, the IC50 is 100 µM.

Consider `O=C(NC1CCN(Cc2ccncc2)CC1)c1ccc(Cl)cc1Cl`, for which the IC50 was greater than 1000 µM.

On to `N#Cc1ccc(CN2CCC(NC(=O)c3ccc(Cl)cc3Cl)CC2)cc1`, for which the IC50 is greater than 50 µM.

In the next series the target is T5, GABA transporter 3 (Mus musculus, UniProt P31649).
T5 sequence (P31649 whole entry): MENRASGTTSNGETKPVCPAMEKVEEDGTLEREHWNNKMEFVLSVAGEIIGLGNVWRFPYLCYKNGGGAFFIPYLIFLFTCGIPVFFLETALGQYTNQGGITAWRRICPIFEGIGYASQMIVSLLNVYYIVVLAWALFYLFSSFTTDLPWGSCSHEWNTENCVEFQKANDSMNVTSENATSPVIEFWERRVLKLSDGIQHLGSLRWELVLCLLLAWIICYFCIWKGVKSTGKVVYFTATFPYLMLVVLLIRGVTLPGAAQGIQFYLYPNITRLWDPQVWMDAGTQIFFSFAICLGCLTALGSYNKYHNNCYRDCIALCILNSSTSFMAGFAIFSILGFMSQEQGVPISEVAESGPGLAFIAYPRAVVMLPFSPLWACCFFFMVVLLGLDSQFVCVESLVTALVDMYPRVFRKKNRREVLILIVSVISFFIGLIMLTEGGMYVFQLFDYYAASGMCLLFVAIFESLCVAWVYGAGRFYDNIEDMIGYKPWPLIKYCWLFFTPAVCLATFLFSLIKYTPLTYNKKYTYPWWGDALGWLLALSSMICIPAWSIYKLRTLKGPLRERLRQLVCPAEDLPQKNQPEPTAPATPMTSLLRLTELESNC
The experiment in a line: Inhibition of mouse GAT2 expressed in HEK293 cells assessed as reduction in [3H]GABA uptake after 3 mins by scintillation counting method. It is filed as cell-based.
Conditions: not given
The procedure, abridged:
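HEK293 cells stably expressing mouse GAT2 were kept under blasticidin-S (5 µg/mL) selection. Ice-cold washes preceded scintillation counting. IC50 came from a variable-slope sigmoidal fit.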
For the compound `CCOc1cccc(CN2CCC(NC(=O)c3ccc(Cl)nc3Cl)CC2)c1`, the IC50 was greater than 300 µM.

For the compound `O=C(NC1CCN(Cc2cccc(C(F)(F)F)c2)CC1)c1ccc(Cl)cc1Cl`, the 50% inhibitory concentration (IC50) is greater than 1000 µM.

On to `COc1cccc(CN2CCC(NC(=O)c3ccc(Cl)nc3Cl)CC2)c1`, for which the IC50 was greater than 300 µM.

With `O=C(NC1CCN(Cc2ccccc2)CC1)c1c(Cl)cc(Cl)cc1Cl`, the half-maximal inhibitory concentration (IC50) worked out at 1700 µM.
